{"source": "ChEMBL document CHEMBL4376814", "about": "“Novel cyclin-dependent kinase 9 (CDK9) inhibitor with suppression of cancer stemness activity against non-small-cell lung cancer” (Eur J Med Chem, 2019)", "key": {"[1]": {"test_system": "A549", "experiment": "Inhibition of colony formation in human A549 cells after 12 days by crystal violet staining based assay", "assay_type": "functional, cell-based", "method_in_brief": "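Cells exposed to compound, then washed, trypsinized and reseeded at 300 cells per well in 6-well plates. Colonies grew 10-14 days (legend: 12 days), were fixed in methanol 30 min, stained overnight with 0.5% crystal violet and imaged.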"}, "[2]": {"test_system": "NCI-H1299", "experiment": "Induction of apoptosis in human H1299 cells assessed as viable cells at 0.25 uM after 48 hrs by AnnexinV-FITC/PI staining-based flow cytometric analysis (reference value: 97.1%)", "assay_type": "functional", "settings": "NCI-H1299, 48 h, read-out: Activity"}, "[3]": {"target": "Serine/threonine-protein kinase/endoribonuclease IRE1 (Homo sapiens) (UniProt O75460)", "experiment": "Inhibition of recombinant human IRE1 (465 to end residues) at 1 uM using myelin basic protein as substrate measured after 40 mins in presence of [gamma33P]ATP by scintillation counting method relative to control"}, "[4]": {"target": "Serine/threonine-protein kinase 32B (Homo sapiens) (UniProt Q9NY57)", "sequence (Q9NY57 whole entry)": "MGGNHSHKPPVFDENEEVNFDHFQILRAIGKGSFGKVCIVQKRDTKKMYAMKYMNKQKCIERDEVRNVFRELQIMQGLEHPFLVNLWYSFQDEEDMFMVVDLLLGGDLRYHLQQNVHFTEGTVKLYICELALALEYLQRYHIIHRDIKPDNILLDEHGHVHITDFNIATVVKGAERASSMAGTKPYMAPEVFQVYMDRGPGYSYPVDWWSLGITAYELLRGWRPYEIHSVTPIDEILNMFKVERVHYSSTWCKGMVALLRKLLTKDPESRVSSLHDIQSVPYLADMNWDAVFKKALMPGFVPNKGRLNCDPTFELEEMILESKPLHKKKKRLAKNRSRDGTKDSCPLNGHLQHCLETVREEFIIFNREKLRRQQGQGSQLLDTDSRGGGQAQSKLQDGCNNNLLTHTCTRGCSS", "experiment": "Inhibition of recombinant full-length human STK32B at 1 uM using casein as substrate measured after 120 mins in presence of [gamma33P]ATP by scintillation counting method relative to control"}, "[5]": {"test_system": "Angiopoietin-1 receptor (Homo sapiens), Q02763 [Q939H,Q940H]", "experiment": "Inhibition of human Tie2 Q939H/Q940H mutant (771 to end residues) at 1 uM using poly(Glu, Tyr) 4:1 as substrate measured after 40 mins in presence of [gamma33P]ATP by scintillation counting method relative to control", "method_in_brief": "(§1)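 Single-point inhibition at 1 µM was measured in the Eurofins KinaseProfiler panel. Values are the mean of two independent experiments.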"}, "[6]": {"test_system": "A549", "experiment": "Induction of apoptosis in human A549 cells assessed as increase in Bim protein expression at 0.25 to 1 uM after 24 hrs by Western blot analysis", "assay_type": "functional, cell-based", "method_in_brief": "(§2)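 A549 or H1299 cells exposed to the indicated concentrations for 24 h. Protein extracts then immunoblotted for apoptosis-pathway proteins (Bcl2, Bim, cleaved caspase 3).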"}, "[7]": {"target": "Serine/threonine-protein kinase STK11 (Homo sapiens) (UniProt Q15831)", "sequence (Q15831 whole entry)": "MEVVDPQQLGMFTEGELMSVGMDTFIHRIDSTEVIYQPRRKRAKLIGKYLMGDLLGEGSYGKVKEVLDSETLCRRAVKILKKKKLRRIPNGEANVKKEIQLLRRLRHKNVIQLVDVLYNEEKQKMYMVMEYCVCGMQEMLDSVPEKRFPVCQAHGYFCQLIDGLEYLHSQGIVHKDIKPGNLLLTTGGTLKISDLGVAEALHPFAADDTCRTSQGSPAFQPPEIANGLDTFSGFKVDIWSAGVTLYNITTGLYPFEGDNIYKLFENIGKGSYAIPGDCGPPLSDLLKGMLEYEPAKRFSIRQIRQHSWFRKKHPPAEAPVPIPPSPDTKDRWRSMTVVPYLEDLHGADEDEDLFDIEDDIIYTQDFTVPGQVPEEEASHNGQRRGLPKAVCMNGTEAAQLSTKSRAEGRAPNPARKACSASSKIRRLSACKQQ", "experiment": "Inhibition of recombinant full-length human LKB1 at 1 uM using LSNLYHQGKFLQTFCGSPLYRRR as substrate measured after 40 mins in presence of [gamma33P]ATP by scintillation counting method relative to control"}, "[8]": {"target": "Proto-oncogene tyrosine-protein kinase receptor Ret (Homo sapiens) (UniProt P07949)", "sequence (P07949 whole entry)": "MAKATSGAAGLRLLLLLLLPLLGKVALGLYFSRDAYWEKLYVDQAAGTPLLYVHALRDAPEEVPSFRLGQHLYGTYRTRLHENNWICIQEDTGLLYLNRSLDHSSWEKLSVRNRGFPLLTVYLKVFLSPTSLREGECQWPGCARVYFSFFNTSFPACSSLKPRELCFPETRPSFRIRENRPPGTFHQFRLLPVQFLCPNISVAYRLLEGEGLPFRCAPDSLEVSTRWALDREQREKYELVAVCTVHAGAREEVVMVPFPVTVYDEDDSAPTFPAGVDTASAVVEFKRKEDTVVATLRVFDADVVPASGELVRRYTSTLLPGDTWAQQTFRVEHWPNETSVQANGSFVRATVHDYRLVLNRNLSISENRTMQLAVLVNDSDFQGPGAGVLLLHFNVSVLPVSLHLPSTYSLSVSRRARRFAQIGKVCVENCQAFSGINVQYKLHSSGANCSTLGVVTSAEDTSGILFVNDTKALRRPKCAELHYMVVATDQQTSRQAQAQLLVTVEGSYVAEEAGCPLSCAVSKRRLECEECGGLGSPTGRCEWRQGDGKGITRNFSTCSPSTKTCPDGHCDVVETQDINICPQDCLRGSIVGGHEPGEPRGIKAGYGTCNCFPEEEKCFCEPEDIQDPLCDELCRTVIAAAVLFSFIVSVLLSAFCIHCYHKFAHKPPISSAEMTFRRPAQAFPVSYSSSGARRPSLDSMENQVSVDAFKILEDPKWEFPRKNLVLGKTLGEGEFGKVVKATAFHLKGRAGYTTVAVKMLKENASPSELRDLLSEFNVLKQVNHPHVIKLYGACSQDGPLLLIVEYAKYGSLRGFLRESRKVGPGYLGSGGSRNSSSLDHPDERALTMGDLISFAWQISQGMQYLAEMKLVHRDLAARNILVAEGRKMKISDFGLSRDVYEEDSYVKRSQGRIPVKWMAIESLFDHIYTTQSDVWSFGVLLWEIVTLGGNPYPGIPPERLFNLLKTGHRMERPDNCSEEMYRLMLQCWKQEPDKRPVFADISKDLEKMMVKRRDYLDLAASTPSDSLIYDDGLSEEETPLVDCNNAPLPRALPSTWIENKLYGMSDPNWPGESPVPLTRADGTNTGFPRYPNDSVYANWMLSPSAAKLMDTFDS", "experiment": "Inhibition of human Ret (658 to end residues) at 1 uM using KKKSPGEYVNIEFG as substrate measured after 40 mins in presence of [gamma33P]ATP by scintillation counting method relative to control", "method_in_brief": "(§3)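 Percent inhibition of kinase activity at a single compound concentration, measured by the outsourced Eurofins KinaseProfiler panel. Values are the mean of two independent experiments.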"}, "[9]": {"target": "Serine/threonine-protein kinase PLK2 (Homo sapiens) (UniProt Q9NYY3)", "sequence (Q9NYY3 whole entry, looked up, the tested form may be a part)": "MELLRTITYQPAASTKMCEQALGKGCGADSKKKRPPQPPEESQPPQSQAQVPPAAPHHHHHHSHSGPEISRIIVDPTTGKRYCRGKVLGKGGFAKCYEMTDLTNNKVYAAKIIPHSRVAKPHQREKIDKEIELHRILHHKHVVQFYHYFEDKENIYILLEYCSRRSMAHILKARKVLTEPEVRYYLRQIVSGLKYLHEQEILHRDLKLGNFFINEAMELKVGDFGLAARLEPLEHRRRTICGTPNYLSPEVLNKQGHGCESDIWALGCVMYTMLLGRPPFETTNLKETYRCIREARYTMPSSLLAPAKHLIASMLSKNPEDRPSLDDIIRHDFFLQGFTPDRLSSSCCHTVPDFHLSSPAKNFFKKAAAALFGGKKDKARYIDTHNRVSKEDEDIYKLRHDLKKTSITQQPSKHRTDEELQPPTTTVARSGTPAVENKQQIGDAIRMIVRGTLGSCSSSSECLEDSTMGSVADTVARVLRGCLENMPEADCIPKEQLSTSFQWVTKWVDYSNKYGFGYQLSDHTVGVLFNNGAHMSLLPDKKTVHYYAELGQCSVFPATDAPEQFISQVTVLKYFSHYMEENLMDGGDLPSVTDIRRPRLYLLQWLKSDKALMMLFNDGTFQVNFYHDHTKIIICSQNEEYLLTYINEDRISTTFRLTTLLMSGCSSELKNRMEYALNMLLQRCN", "experiment": "Inhibition of human Snk (65 to 409 residues) at 1 uM using casein as substrate measured after 40 mins in presence of [gamma33P]ATP by scintillation counting method relative to control", "method_in_brief": "as §3"}, "[10]": {"target": "PI3K p110 beta/p85 alpha (Homo sapiens) (UniProt P27986+P42338)", "experiment": "Inhibition of recombinant full-length human PI3K p110beta/p85alpha at 1 uM using phosphatidylinositol-4, 5-bisphosphate as substrate measured after 40 mins by fluorescence assay relative to control", "assay_type": "protein-complex assay"}, "[11]": {"target": "Serine/threonine-protein kinase ICK (Homo sapiens) (UniProt Q9UPZ9)", "sequence (Q9UPZ9 whole entry, the tested form may be a part)": "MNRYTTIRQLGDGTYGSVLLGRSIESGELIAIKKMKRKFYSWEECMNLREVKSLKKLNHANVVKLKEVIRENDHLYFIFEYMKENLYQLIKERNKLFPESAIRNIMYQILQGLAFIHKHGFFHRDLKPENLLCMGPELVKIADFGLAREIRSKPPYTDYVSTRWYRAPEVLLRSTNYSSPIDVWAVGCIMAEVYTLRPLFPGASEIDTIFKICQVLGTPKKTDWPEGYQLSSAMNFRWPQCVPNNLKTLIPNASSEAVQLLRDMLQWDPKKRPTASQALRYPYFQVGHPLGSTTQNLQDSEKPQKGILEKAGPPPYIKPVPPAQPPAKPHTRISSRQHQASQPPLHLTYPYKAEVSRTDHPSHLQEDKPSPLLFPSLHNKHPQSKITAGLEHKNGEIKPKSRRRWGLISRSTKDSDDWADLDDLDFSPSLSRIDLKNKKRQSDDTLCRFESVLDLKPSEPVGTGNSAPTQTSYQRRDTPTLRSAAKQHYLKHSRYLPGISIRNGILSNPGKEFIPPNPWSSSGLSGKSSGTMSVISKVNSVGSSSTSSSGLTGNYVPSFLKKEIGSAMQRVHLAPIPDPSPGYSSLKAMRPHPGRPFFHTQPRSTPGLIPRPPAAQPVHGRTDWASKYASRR", "experiment": "Inhibition of recombinant human ICK (1 to 312 residues) at 1 uM using RRRFRPASPLRGPPK as substrate measured after 40 mins in presence of [gamma33P]ATP by scintillation counting method relative to control"}, "[12]": {"target": "Inhibitor of nuclear factor kappa-B kinase subunit beta (Homo sapiens) (UniProt O14920)", "experiment": "Inhibition of recombinant full-length human IKKbeta at 1 uM using peptide substrate measured after 40 mins in presence of [gamma33P]ATP by scintillation counting method relative to control"}, "[13]": {"target": "3-phosphoinositide-dependent protein kinase 1 (Homo sapiens) (UniProt O15530)", "sequence (O15530 whole entry, looked up)": "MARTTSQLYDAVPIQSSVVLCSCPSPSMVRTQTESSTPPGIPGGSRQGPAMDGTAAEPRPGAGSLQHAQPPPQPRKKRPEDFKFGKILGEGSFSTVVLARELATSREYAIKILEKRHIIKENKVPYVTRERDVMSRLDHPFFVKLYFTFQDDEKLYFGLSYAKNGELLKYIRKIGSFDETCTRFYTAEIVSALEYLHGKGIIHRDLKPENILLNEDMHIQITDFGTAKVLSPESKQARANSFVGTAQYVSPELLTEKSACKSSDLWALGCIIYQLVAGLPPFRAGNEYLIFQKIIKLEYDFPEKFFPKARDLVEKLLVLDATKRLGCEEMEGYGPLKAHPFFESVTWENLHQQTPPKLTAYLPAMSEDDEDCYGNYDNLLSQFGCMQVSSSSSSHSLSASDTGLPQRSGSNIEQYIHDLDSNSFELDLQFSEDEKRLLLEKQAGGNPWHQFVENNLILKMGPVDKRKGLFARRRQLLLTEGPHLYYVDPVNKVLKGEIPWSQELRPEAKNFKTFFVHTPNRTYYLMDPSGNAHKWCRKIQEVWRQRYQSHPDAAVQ", "experiment": "Inhibition of recombinant human PDK1 (52 to end residues) at 1 uM using PDKtide as substrate measured after 40 mins in presence of [gamma33P]ATP by scintillation counting method relative to control"}, "[14]": {"target": "Ephrin type-A receptor 8 (Homo sapiens) (UniProt P29322)", "experiment": "Inhibition of recombinant human EphA8 (615 to 911 residues) at 1 uM using KTFCGTPEYLAPEVRREPRILSEEEQEMFRDFDYIADWC as substrate measured after 40 mins in presence of [gamma33P]ATP by scintillation counting method relative to control"}, "[15]": {"target": "Cyclin-dependent kinase 5/CDK5 activator 1 (Homo sapiens) (UniProt Q00535+Q15078)", "experiment": "Inhibition of recombinant full-length human CDK5/p35 at 1 uM using Histone H1 as substrate measured after 40 mins in presence of [gamma33P]ATP by scintillation counting method relative to control", "assay_type": "protein-complex assay"}, "[16]": {"target": "Mitogen-activated protein kinase kinase kinase 9 (Homo sapiens) (UniProt P80192)", "experiment": "Inhibition of recombinant human MLK1 (134 to 414 residues) at 1 uM using casein as substrate measured after 40 mins in presence of [gamma33P]ATP by scintillation counting method relative to control"}, "[17]": {"test_system": "NCI-H1299", "experiment": "Down regulation CDK9 expression in human H1299 cells at 0.25 to 1 uM after 24 hrs by Western blot analysis", "assay_type": "functional, cell-based", "method_in_brief": "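A549 and H1299 cells treated for 24 h with serial dilutions alongside a DMSO control. Protein extracts resolved and immunoblotted.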"}, "[18]": {"test_system": "Mast/stem cell growth factor receptor Kit (Homo sapiens), P10721 [D816V]", "experiment": "Inhibition of recombinant human cKit (544 to end residues) D816V mutant at 1 uM using poly(Glu, Tyr) 4:1 as substrate measured after 40 mins in presence of [gamma33P]ATP by scintillation counting method relative to control", "method_in_brief": "as §1"}, "[19]": {"target": "cGMP-dependent protein kinase 1 (Homo sapiens) (UniProt Q13976)", "sequence (Q13976 whole entry)": "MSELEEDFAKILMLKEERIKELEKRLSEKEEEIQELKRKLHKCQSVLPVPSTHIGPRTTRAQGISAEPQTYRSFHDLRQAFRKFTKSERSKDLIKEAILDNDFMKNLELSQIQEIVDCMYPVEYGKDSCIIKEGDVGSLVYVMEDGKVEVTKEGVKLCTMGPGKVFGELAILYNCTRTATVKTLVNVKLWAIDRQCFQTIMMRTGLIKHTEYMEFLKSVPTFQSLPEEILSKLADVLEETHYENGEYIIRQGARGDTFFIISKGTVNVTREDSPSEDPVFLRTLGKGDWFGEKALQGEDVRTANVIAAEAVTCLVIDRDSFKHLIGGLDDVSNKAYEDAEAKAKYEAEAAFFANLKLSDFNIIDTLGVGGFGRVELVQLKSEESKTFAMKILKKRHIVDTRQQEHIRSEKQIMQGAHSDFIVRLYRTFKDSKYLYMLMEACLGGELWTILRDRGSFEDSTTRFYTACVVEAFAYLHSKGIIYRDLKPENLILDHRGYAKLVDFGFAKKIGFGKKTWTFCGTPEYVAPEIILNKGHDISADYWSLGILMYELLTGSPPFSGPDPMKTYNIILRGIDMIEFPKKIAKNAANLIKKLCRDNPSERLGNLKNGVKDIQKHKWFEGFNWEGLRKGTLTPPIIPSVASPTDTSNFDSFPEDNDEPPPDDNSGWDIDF", "experiment": "Inhibition of recombinant full-length human PKG1alpha at 1 uM using RRRLSFAEPG as substrate measured after 40 mins in presence of [gamma33P]ATP by scintillation counting method relative to control"}, "[20]": {"target": "Activin receptor type-2A (Homo sapiens) (UniProt P27037)", "experiment": "Inhibition of recombinant human ACTR2 (162 to end residues) at 1 uM using casein as substrate measured after 120 mins in presence of [gamma33P]ATP by scintillation counting method relative to control"}, "[21]": {"test_system": "A549", "experiment": "Induction of apoptosis in human A549 cells assessed as activation of caspase 3 at 0.25 to 1 uM after 24 hrs by Western blot analysis", "assay_type": "functional, cell-based", "method_in_brief": "as §2"}, "[22]": {"test_system": "Tyrosine-protein kinase Blk (Homo sapiens), P51451 [UNDEFINED MUTATION]", "sequence (P51451 whole entry, looked up, stated change not applied)": "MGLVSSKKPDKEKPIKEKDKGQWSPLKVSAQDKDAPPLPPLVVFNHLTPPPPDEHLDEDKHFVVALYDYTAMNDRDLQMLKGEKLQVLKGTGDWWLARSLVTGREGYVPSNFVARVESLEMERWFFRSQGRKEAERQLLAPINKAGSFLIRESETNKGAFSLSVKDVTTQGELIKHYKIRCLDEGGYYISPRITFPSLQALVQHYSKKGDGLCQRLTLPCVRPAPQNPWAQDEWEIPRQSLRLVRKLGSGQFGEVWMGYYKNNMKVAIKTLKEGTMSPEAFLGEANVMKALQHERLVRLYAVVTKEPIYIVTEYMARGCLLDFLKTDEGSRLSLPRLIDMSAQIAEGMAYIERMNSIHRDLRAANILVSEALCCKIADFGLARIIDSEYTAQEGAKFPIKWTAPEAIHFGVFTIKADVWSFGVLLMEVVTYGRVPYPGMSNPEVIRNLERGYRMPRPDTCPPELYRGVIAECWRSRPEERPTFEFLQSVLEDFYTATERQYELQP", "experiment": "Inhibition of full-length recombinant human BLK M287V mutant at 1 uM using poly(Glu, Tyr) 4:1 as substrate measured after 40 mins in presence of [gamma33P]ATP by scintillation counting method relative to control", "method_in_brief": "as §3"}}, "note": "Calls of active or inactive are those of the source. No cut-off for these calls is given here.", "data": [{"smiles": "CN(C)C(=O)c1cc2cnc(Nc3ccc(NC(=O)CCCCCCCN=C=S)cc3)nc2n1C1CCCC1", "values": [{"measurement": "inhibition", "setting": "[1]", "result": "Dose-dependent effect"}, {"measurement": "viability at 0.25 µM", "setting": "[2]", "result": 96.7, "unit": "%"}, {"measurement": "inhibition", "setting": "[3]", "result": 29, "unit": "%"}, {"measurement": "inhibition", "setting": "[4]", "result": 49, "unit": "%"}, {"measurement": "inhibition", "setting": "[5]", "result": 29, "unit": "%"}, {"measurement": "Activity", "setting": "[6]", "result": "Active"}, {"measurement": "inhibition", "setting": "[7]", "result": 0, "unit": "%"}, {"measurement": "inhibition", "setting": "[8]", "result": 55, "unit": "%"}, {"measurement": "inhibition", "setting": "[9]", "result": 4, "unit": "%"}, {"measurement": "inhibition", "setting": "[10]", "result": 5, "unit": "%"}, {"measurement": "inhibition", "setting": "[11]", "result": 38, "unit": "%"}, {"measurement": "inhibition", "setting": "[12]", "result": -1, "unit": "%"}, {"measurement": "inhibition", "setting": "[13]", "result": 1, "unit": "%"}, {"measurement": "inhibition", "setting": "[14]", "result": 2, "unit": "%"}, {"measurement": "inhibition", "setting": "[15]", "result": 59, "unit": "%"}, {"measurement": "inhibition", "setting": "[16]", "result": 34, "unit": "%"}, {"measurement": "Activity", "setting": "[17]", "result": "inactive"}, {"measurement": "inhibition", "setting": "[18]", "result": 11, "unit": "%"}, {"measurement": "inhibition", "setting": "[19]", "result": -3, "unit": "%"}, {"measurement": "inhibition", "setting": "[20]", "result": 0, "unit": "%"}, {"measurement": "Activity", "setting": "[21]", "result": "Active"}, {"measurement": "inhibition", "setting": "[22]", "result": 45, "unit": "%"}]}]}
